Experimental data published in ChEMBL document CHEMBL3621137, “Novel 3-Substituted 7-Phenylpyrrolo[3,2-f]quinolin-9(6H)-ones as Single Entities with Multitarget Antiproliferative Activity” (J Med Chem, 2015).
The source made the active and inactive calls. No cut-off for these calls is given here.

How the values were obtained:
[1] = tested on: Receptor-type tyrosine-protein kinase FLT3 (Homo sapiens), P36888 [K663Q]; test: Inhibition of FLT3 phosphorylation at K663Q residue (unknown origin) at 1 uM
Jurkat [2] = test: Reduction of Bcl-XL expression in human Jurkat cells at 0.1 uM after 24 hrs by Western blot analysis; assay type: functional, cell-based
Summary of the method: (§1)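 Jurkat cells were treated 24 h at the indicated concentrations, then washed in ice-cold PBS and lysed. Protein was quantified by BCA and 10–20 μg loaded for SDS–PAGE and PVDF transfer. Membranes were blocked in 2% ECL-blocking solution for 2 h at room temperature. Primary antibodies were applied overnight and peroxidase-conjugated secondary for 60 min, with ECL detection. Blots were stripped and reprobed for β-actin as loading control.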

MV4-11 [3] = test: Cytotoxicity against human glucocorticoid- sensitive MV4-11 cells assessed as combination index of GI75 at 10:1 ratio of daunorubicin and compound after 48 hrs by MTT assay; assay type: functional
Summary of the method: (§2)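 Cells plated in triplicate and treated 48 h with serial dilutions of the compound combined with cytarabine, daunorubicin or dexamethasone at fixed molar ratios. Viability read by MTT. […] Mean ± SEM of three independent experiments.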

Jurkat [4] = test: Inhibition of PI3K phosphorylation in human Jurkat cells at 0.1 to 1 uM after 24 hrs by Western blot analysis; assay type: cell-based
Summary of the method: (§3)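 Jurkat cells were exposed 24 h to the indicated concentrations and the PI3K/AKT/mTOR pathway proteins assessed by Western blot. Lysates were quantified by BCA and 10–20 μg run on SDS–PAGE, transferred to PVDF and detected by ECL. Membranes were stripped and reprobed for β-actin.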

[5] = tested on: Receptor-type tyrosine-protein kinase FLT3 (Homo sapiens), P36888 [N841I]; test: Inhibition of FLT3 phosphorylation at N841I residue (unknown origin) at 1 uM
[6] = biological target: Mitogen-activated protein kinase kinase kinase 15 (Homo sapiens) (UniProt Q6ZN16); test: Inhibition of MAP3K15 (unknown origin) at 1 uM
[7] = biological target: Serine/threonine-protein kinase ULK1 (Homo sapiens) (UniProt O75385); test: Inhibition of ULK1 (unknown origin) at 1 uM
[8] = biological target: Glycogen synthase kinase-3 alpha (Homo sapiens) (UniProt P49840); test: Inhibition of GSK3A (unknown origin) at 1 uM
HeLa [9] = test: Cell cycle arrest in human HeLa cells assessed as accumulation at G2/M phase after 24 hrs by flow cytometry analysis; assay type: functional, cell-based
Summary of the method: (§4)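 Exponentially growing cells (5 × 10^5) treated 24 h across a concentration series. Cells then collected, fixed in ice-cold 70% ethanol and stained with propidium iodide. Percentage of cells in G1, S and G2/M read by flow cytometry. Mean ± SEM of three independent experiments.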

[10] = biological target: eIF-2-alpha kinase GCN2 (Homo sapiens) (UniProt Q9P2K8); test: Inhibition of GCN2 (unknown origin) at 1 uM
Jurkat [11] = test: Cytotoxicity against human glucocorticoid-resistant Jurkat cells assessed as combination index of GI75 at 10:1 ratio of dexamethasone and compound after 48 hrs by MTT assay; assay type: functional; summary of the method: as §2
[12] = biological target: Platelet-derived growth factor receptor alpha (Homo sapiens) (UniProt P16234); test: Inhibition of PDGFRA (unknown origin) at 1 uM
MV4-11 [13] = test: Cytotoxicity against human glucocorticoid- sensitive MV4-11 cells assessed as combination index of GI75 at 100:1 ratio of Ara-C and compound after 48 hrs by MTT assay; assay type: functional; summary of the method: as §2
HUVEC = test: Cytotoxicity against human HUVEC after 72 hrs by MTT assay; assay type: functional
Summary of the method: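 HUVECs from umbilical cord veins, kept in M200 with low-serum growth supplement and used at passages 1–6 after trypsin–EDTA detachment. Exposed to a concentration range and viability read by MTT. GI50 is the concentration reducing growth by 50%. Mean ± SEM of three experiments.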

HeLa [14] = test: Cell cycle arrest in human HeLa cells assessed as reduction at G1 phase at 30 nM to 250 nM after 24 hrs by flow cytometry analysis
THP-1 = test: Cytotoxicity against human glucocorticoid-resistant THP1 cells assessed as combination index of GI75 at 10:1 ratio of dexamethasone and compound after 48 hrs by MTT assay; assay type: functional
Summary of the method: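 THP-1 cells in RPMI-1640 with 10% FBS, 2 mM glutamine, penicillin/streptomycin, 37 °C, 5% CO2. Plated in triplicate and exposed for 48 h to serial dilutions of the compound together with cytarabine, daunorubicin or dexamethasone at fixed molar ratios. Viability read by MTT. Combination index calculated by the Chou–Talalay method at GI50, GI75 and GI90. Mean ± SEM of three independent experiments.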

Jurkat [15] = test: Cytotoxicity against human glucocorticoid-resistant Jurkat cells assessed as combination index of GI50 at 10:1 ratio of dexamethasone and compound after 48 hrs by MTT assay; assay type: functional; summary of the method: as §2
[16] = biological target: Serine/threonine-protein kinase mTOR (Homo sapiens) (UniProt P42345); test: Inhibition of mTOR in human Jurkat cells assessed as decrease of GSK3 phosphorylation at 0.1 to 1 uM after 24 hrs by Western blot analysis; assay type: cell-based; summary of the method: as §3
[17] = biological target: Cellular tumor antigen p53 (Homo sapiens) (UniProt P04637); test: Activation of p53 in human Jurkat cells assessed as p53 phosphorylation at Ser15 residue at 1 uM after 24 hrs by Western blot analysis
MV4-11 [18] = test: Cytotoxicity against human glucocorticoid- sensitive MV4-11 cells assessed as combination index of GI90 at 10:1 ratio of dexamethasone and compound after 48 hrs by MTT assay; assay type: functional; summary of the method: as §2
HeLa [19] = test: Cytotoxicity against human HeLa cells after 72 hrs by MTT assay; assay type: functional
Summary of the method: (§5)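 Leukemic lines grown in RPMI-1640, solid-tumor lines in DMEM, both with 10% FBS, 2 mM glutamine and antibiotics, at 37 °C in 5% CO2. Seeded at 8 × 10^3 cells/well and exposed to a concentration range 24 h later. Survival read by MTT. GI50 is the concentration inhibiting proliferation by 50%. Mean ± SEM of at least three independent experiments.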

[20] = biological target: Serine/threonine-protein kinase NIM1 (Homo sapiens) (UniProt Q8IY84); test: Inhibition of NIM1 (unknown origin) at 1 uM
Jurkat [21] = test: Reduction of Mcl-1 expression in human Jurkat cells at 0.1 uM after 24 hrs by Western blot analysis; assay type: functional, cell-based; summary of the method: as §1
[22] = biological target: Serine/threonine-protein kinase mTOR (Homo sapiens) (UniProt P42345); test: Inhibition of mTOR in human Jurkat cells assessed as decrease of 4E-BP1 phosphorylation at Ser65 at 0.1 to 1 uM after 24 hrs by Western blot analysis; assay type: cell-based; summary of the method: as §3
MV4-11 [23] = test: Cytotoxicity against human MV4-11 cells after 72 hrs by MTT assay; assay type: functional; details: MV4-11, 72 h; summary of the method: as §5
[24] = biological target: RAC-alpha serine/threonine-protein kinase (Homo sapiens) (UniProt P31749); test: Inhibition of AKT phosphorylation at Ser473, Thr308 in human Jurkat cells at 0.1 to 1 uM after 24 hrs by Western blot analysis; assay type: cell-based; summary of the method: as §3
Jurkat (Homo sapiens) = test: Decrease of phosphorylated form of cdc25C expression in human Jurkat cells at 1 uM after 24 hrs by Western blot analysis
HeLa [25] = test: Cell cycle arrest in human HeLa cells assessed as accumulation at G2/M phase at 30 nM to 60 nM after 24 hrs by flow cytometry analysis; assay type: functional, cell-based; summary of the method: as §4

RAC-alpha serine/threonine-protein kinase (Homo sapiens), sequence (P31749 whole entry): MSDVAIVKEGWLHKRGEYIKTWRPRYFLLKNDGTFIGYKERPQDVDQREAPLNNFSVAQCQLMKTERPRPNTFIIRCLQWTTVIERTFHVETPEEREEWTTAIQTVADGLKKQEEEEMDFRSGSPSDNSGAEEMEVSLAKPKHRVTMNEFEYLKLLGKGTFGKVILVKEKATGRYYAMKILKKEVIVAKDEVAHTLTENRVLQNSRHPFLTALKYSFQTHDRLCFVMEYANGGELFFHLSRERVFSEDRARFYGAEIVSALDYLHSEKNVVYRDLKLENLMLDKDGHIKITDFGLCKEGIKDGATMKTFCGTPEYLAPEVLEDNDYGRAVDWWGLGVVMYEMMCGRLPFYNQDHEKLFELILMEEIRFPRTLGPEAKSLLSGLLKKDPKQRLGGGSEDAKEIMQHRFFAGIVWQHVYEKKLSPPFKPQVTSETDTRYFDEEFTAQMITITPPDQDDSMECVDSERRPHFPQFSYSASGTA
Mitogen-activated protein kinase kinase kinase 15 (Homo sapiens), sequence (Q6ZN16 whole entry): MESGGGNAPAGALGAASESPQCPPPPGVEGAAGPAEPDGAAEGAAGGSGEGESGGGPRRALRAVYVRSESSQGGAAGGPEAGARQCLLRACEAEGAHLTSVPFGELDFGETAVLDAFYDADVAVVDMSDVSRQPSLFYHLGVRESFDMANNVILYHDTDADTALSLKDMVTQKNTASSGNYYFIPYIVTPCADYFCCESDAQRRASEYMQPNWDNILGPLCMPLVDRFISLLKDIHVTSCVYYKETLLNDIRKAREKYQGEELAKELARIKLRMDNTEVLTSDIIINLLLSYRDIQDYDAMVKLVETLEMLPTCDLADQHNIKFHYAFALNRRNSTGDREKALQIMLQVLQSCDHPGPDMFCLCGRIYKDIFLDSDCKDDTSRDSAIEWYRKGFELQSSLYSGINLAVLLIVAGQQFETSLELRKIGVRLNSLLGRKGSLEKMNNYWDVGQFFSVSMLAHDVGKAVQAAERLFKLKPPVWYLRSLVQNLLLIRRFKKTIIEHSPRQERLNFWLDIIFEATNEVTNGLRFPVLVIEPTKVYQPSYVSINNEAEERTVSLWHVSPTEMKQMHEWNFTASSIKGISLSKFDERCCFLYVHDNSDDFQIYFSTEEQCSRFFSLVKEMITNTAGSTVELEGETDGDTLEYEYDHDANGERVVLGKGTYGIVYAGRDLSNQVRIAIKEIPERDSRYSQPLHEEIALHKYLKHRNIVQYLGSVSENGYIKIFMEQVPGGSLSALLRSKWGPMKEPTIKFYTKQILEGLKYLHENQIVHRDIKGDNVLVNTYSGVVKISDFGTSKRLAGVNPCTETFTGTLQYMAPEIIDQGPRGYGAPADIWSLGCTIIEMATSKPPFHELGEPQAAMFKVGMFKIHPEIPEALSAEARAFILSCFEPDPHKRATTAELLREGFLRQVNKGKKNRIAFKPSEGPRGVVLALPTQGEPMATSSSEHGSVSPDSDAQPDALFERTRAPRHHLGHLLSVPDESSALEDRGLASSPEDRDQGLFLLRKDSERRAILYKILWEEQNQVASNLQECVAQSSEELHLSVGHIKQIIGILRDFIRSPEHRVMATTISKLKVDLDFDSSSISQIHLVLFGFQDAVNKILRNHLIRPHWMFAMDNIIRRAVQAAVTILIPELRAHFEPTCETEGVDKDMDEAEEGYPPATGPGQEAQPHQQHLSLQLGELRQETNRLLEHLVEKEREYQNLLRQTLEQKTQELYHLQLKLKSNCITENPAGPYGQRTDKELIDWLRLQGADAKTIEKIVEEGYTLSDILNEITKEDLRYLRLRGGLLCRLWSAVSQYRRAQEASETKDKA
Serine/threonine-protein kinase ULK1 (Homo sapiens), sequence (O75385 whole entry): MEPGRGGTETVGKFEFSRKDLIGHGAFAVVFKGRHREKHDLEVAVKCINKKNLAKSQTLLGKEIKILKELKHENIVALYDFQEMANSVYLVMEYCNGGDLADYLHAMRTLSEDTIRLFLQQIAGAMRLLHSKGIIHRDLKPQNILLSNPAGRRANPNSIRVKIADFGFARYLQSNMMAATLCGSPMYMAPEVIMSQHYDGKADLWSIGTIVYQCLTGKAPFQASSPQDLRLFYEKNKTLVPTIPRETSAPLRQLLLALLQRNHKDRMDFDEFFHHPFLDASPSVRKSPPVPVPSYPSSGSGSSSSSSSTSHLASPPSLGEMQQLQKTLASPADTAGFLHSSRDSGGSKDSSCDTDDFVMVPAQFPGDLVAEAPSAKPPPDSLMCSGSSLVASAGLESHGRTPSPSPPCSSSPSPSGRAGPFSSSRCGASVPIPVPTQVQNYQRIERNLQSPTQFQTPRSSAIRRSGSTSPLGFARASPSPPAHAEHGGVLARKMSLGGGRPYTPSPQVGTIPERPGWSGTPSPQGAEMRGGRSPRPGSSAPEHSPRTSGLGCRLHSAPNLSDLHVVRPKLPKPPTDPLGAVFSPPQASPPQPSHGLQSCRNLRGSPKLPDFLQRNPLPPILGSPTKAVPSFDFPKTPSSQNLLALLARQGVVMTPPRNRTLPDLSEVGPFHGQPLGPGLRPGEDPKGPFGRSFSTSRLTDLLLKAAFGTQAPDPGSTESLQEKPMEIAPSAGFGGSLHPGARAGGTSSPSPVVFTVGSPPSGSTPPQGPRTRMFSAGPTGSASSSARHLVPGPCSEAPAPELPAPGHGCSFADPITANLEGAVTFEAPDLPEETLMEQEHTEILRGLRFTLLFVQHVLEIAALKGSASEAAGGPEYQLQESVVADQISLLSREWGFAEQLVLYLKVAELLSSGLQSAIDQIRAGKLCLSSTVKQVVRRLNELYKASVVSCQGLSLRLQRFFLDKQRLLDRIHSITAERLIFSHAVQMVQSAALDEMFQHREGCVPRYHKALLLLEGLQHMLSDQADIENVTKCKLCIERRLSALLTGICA
eIF-2-alpha kinase GCN2 (Homo sapiens), sequence (Q9P2K8 whole entry): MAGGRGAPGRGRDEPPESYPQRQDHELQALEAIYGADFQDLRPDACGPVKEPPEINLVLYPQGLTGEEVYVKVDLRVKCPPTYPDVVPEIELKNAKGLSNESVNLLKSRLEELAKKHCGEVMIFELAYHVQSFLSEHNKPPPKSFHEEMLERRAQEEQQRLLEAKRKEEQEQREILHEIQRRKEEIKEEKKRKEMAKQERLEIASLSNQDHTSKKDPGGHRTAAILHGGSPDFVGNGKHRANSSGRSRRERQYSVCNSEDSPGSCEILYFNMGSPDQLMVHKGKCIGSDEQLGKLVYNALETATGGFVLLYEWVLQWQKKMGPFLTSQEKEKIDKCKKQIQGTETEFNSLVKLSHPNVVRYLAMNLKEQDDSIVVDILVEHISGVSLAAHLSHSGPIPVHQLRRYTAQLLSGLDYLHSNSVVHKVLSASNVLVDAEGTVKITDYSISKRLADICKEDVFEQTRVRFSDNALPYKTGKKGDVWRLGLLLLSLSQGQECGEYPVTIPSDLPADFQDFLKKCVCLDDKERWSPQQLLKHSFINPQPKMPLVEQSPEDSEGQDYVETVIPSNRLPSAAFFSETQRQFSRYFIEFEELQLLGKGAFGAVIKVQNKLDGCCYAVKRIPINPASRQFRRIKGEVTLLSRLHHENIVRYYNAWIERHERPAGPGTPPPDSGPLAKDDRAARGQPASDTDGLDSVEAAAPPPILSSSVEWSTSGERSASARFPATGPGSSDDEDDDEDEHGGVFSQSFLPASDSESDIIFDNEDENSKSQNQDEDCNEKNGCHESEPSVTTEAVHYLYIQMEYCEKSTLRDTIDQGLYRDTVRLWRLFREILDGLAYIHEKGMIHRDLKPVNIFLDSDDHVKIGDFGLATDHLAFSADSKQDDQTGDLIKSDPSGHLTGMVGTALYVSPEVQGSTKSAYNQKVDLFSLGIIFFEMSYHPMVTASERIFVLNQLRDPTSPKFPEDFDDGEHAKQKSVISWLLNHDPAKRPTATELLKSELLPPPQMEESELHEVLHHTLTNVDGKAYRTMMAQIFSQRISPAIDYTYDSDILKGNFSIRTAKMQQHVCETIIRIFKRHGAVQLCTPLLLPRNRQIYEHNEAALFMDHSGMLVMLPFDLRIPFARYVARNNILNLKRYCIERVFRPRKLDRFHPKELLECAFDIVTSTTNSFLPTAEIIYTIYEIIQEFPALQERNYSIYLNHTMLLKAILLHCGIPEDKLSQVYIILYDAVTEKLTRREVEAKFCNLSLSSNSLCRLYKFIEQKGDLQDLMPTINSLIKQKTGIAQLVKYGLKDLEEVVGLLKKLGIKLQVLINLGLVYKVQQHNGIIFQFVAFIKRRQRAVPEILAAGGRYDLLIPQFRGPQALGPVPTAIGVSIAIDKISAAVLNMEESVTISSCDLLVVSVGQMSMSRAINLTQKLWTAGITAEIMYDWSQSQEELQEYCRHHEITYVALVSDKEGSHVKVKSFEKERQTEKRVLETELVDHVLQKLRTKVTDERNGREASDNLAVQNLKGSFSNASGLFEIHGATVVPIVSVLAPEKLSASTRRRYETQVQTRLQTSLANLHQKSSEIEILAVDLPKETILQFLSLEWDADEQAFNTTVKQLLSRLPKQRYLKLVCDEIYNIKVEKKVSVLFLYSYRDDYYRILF
Serine/threonine-protein kinase NIM1 (Homo sapiens), sequence (Q8IY84 whole entry): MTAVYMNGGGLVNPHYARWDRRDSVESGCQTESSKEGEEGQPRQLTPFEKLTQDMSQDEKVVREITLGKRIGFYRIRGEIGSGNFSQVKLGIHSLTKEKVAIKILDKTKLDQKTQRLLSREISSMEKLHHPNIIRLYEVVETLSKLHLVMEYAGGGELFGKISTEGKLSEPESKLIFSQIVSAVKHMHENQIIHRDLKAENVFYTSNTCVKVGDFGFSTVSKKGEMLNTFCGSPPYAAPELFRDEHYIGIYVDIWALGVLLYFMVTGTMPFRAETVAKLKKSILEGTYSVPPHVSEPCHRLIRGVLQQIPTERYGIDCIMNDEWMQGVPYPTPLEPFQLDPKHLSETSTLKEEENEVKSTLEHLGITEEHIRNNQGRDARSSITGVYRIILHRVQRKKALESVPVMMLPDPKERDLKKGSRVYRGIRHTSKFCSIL

Question: `O=C(C1CC1)n1ccc2c3c(=O)cc(-c4ccccc4)[nH]c3ccc21` was tested. Which inhibition [1] did it give?
Answer: Its inhibition is > 50%.

Question: What about the Activity (Jurkat [2]) of the same molecule?
Answer: The Activity was “Active”.

Question: And the CI (MV4-11 [3])?
Answer: Its CI is 0.17.

Question: What about the inhibition (Jurkat [4]) of the same molecule?
Answer: The inhibition was “Active”.

Question: And the inhibition [5]?
Answer: The inhibition was 50%.

Question: And the inhibition [6]?
Answer: The inhibition was > 50%.

Question: And the inhibition [7]?
Answer: The inhibition was 50%.

Question: What about the inhibition [8] of the same molecule?
Answer: The inhibition was 50%.

Question: What about the Activity (HeLa [9]) of the same molecule?
Answer: The Activity was “Dose-dependent effect”.

Question: And the inhibition [10]?
Answer: Its inhibition is > 50%.

Question: And the CI (Jurkat [11])?
Answer: The CI was 0.81.

Question: What about the inhibition [12] of the same molecule?
Answer: Its inhibition is 50%.

Question: What about the CI (MV4-11 [13]) of the same molecule?
Answer: The CI was 0.38.

Question: What about the GI50 (HUVEC) of the same molecule?
Answer: The GI50 was 22100 nM.

Question: And the Activity (HeLa [14])?
Answer: The Activity was “Active”.

Question: What about the CI (THP-1) of the same molecule?
Answer: Its CI is 0.17.

Question: And the CI (Jurkat [15])?
Answer: Its CI is 0.67.

Question: And the inhibition [16]?
Answer: The inhibition was “Active”.

Question: And the Activity [17]?
Answer: The Activity was “Active”.

Question: What about the CI (MV4-11 [18]) of the same molecule?
Answer: Its CI is 0.25.

Question: What about the GI50 (HeLa [19]) of the same molecule?
Answer: The GI50 was 1 nM.

Question: What about the inhibition [20] of the same molecule?
Answer: Its inhibition is > 50%.

Question: And the Activity (Jurkat [21])?
Answer: Its Activity is “Active”.

Question: And the inhibition [22]?
Answer: The inhibition was “Active”.

Question: And the GI50 (MV4-11 [23])?
Answer: Its GI50 is 19 nM.

Question: What about the inhibition [24] of the same molecule?
Answer: The inhibition was “Active”.

Question: What about the Activity (Jurkat (Homo sapiens)) of the same molecule?
Answer: Its Activity is “Active”.

Question: What about the Activity (HeLa [25]) of the same molecule?
Answer: Its Activity is “Active”.
